Active and inactive are the calls of the source. No cut-off for these calls is given here.
Tests used:
Rattus norvegicus [1] = assay: In vivo inhibition of deoxycorticosterone acetate-induced urinary electrolyte effect in sc dosed adrenalectomized rat measured over 4 hrs; format: functional, Urine
Method in brief: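 Groups of four adrenalectomized rats (150-200 g) were pretreated sc with 12 µg deoxycorticosterone acetate plus 2.5 ml isotonic saline, then dosed subcutaneously with test compound. The assay ran 4 h. MED (mg/rat) is the dose giving 50% inhibition of the DCA-induced increase in urinary Na/K ratio.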

Rattus norvegicus [2] = assay: In vivo inhibition of deoxycorticosterone acetate-induced urinary electrolyte effect in ig dosed adrenalectomized rat measured over 4 hrs; format: functional, Urine
Method in brief: (§1)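 Adrenalectomized rats (150-200 g) in groups of four each received 12 µg deoxycorticosterone acetate and 2.5 ml isotonic saline sc before intragastric test compound, with 2.4 mg/rat as the standard level. Urine was collected over 4 h. The value is the median effective dose (mg/rat) giving 50% inhibition of the DCA-induced rise in urinary Na/K ratio.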

Rattus norvegicus [3] = assay: In vivo inhibition of deoxycorticosterone acetate-induced urinary electrolyte effect in po dosed adrenalectomized rat measured over 4 hrs; format: functional, organism-based; details: Urine; method in brief: as §1

Structure (SMILES)	MED50 (Rattus norvegicus [1]) [mg]	MED50 (Rattus norvegicus [2]) [mg]	inhibition (Rattus norvegicus [3])
C[C@]12CCC(=O)C=C1C[C@@H](C#N)[C@@H]1[C@@H]2CC[C@@]2(C)[C@H]1CC[C@@]21CCC(=O)O1	0.39	>2.4	–
C[C@]12CC[C@H]3[C@@H]([C@H](C#N)CC4=CC(=O)CC[C@@H]43)[C@@H]1CC[C@@]21CCC(=O)O1	1.3	>2.4	–
C[C@]12C=CC(=O)C=C1C[C@@H](C#N)[C@@H]1[C@@H]2CC[C@@]2(C)[C@H]1CC[C@@]21CCC(=O)O1	2.3	>2.4	inactive
C[C@]12CCC(=O)C=C1C[C@@H](N=C=O)[C@@H]1[C@@H]2CC[C@@]2(C)[C@H]1CC[C@@]21CCC(=O)O1	>2.4	>2.4	–
C[C@]12CCC(=O)C=C1C[C@@H](C#N)[C@@H]1[C@@H]2CC[C@@]2(C)[C@H]1CC[C@@]2(O)CCC(=O)[O-].[K+]	–	2.3	inactive
COC(=O)N[C@@H]1CC2=CC(=O)CC[C@]2(C)[C@H]2CC[C@@]3(C)[C@@H](CC[C@@]34CCC(=O)O4)[C@H]12	0.79	2	–
CCOC(=O)N[C@@H]1CC2=CC(=O)CC[C@]2(C)[C@H]2CC[C@@]3(C)[C@@H](CC[C@@]34CCC(=O)O4)[C@H]12	>2.4	>2.4	–

Source: ChEMBL document CHEMBL3272330, “Synthesis and antimineralocorticoid activities of some 7alpha-cyano and 7alpha-alkoxycarbonylamino steroidal spirolactones” (1976)
